Source: PubChem BioAssay
The list is not random: actives were taken first. Their share in the collection is about 5.8%.
Tcruzi prolif – T. cruzi proliferation inhibition; T. cruzi beta-gal in NIH3T3, GalScreen luminescence, 90 h; inhibition, % at 8.34 µM; 77,000 tested, 5.9% active; AID 624255;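 active = mean inhibition above about 93%, with at least 55% of replicates each passing it, limit read from the data, passing the limit was not always enough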
Pf Dd2 growth – blocks growth of Plasmodium falciparum Dd2 parasites | 94,000 tested, 2.3% active | activity change, % at 10 µM | P. falciparum Dd2 growth, SYBR Green, 72 h; hits give low values | AID 1159554; in the data active = activity change below about -80%
IDH1 R132H inh – blocks human IDH1 R132H reductase activity; AID 624101; inhibition, % at 10 µM; diaphorase/resazurin fluorescence, 60 min; O75874; 70,000 tested, 0.18% active; in the data active = inhibition above about 34%
KDM4C inh – KDM4C (human) demethylase inhibition; Q9H3R0; GST-KDM4C 2-372, H3K9me3 peptide, LANCE TR-FRET; inhibition, % at 12.5 µM; 96,000 tested, 0.15% active; AID 720574;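 active = mean replicate inhibition above about 25%, with at least 55% of replicates also reaching it, limit read from the data, passing the limit was not always enough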
Target sequence (Q9H3R0 2-372 limits assumed): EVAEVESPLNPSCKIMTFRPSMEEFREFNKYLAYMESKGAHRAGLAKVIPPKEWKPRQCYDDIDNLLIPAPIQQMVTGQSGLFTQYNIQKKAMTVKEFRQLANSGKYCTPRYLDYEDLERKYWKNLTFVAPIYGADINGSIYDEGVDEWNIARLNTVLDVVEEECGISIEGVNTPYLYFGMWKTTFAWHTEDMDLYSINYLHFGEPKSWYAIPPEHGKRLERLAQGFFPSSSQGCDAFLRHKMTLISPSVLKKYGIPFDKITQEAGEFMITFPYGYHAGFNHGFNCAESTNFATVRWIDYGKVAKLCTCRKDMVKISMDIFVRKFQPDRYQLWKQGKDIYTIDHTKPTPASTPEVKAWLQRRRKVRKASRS
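Assay system: GST-GASC-1 enzyme fragment 2-372 | Amount: 10 nM enzyme | Medium: HEPES buffer, pH 7.5, plus ascorbate | Reagent: H3K9me3 peptide substrate, Fe(II), 2-oxoglutarate | Doses: Single-point compound screen | Incubation: 30 min demethylation and 1 h detection at room temperature | Measured by: LANCE TR-FRET, excitation 340 nm, emissions 618 and 671 nm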
Of the large screens only hits and unclear results are named; the others gave an inactive call; ! = not active in a repeat.

COc1ccc(NC(=O)N(C)C[C@H]2Oc3cc(C#CCC(C)C)ccc3S(=O)(=O)N([C@H](C)CO)C[C@H]2C)cc1	Pf Dd2 growth -88
C[C@@H]1CN([C@H](C)CO)C(=O)c2cc(NC(=O)Cc3ccccc3)ccc2O[C@@H]1CN(C)Cc1ccc(C(=O)Nc2ccccc2N)cc1	Pf Dd2 growth -85.1 (no result: IDH1 R132H inh)
CC(=O)c1cccc(NC(=S)NCCn2cc(Cl)cn2)c1	none (no result: Tcruzi prolif, Pf Dd2 growth, KDM4C inh)
Cc1noc(C)c1S(=O)(=O)Nc1ccc2c(c1)C(=O)N([C@@H](C)CO)C[C@@H](C)[C@@H](CN(C)Cc1ccc(Cl)c(Cl)c1)OCCCC[C@@H](C)O2	Pf Dd2 growth -82 (no result: IDH1 R132H inh)
COc1cccc(C#Cc2cnc3c(c2)C(=O)N([C@H](C)CO)C[C@H](C)[C@H](CN(C)C(=O)C2CCOCC2)O3)c1	none (no result: Tcruzi prolif)
Cc1noc(C)c1S(=O)(=O)N(C)C[C@@H]1OCCCC[C@@H](C)Oc2ccc(NS(=O)(=O)c3ccc(Cl)cc3)cc2C(=O)N([C@H](C)CO)C[C@@H]1C	none (no result: IDH1 R132H inh)
C[C@H]1CN([C@@H](C)CO)C(=O)CCCn2cc(nn2)CO[C@@H]1CN(C)C(=O)Nc1ccc(C(C)(C)C)cc1	none (no result: KDM4C inh)
CN1C(=O)c2ccc(NC(=O)CCn3cnc4ccccc4c3=O)cc2C1=O	none (no result: Tcruzi prolif, Pf Dd2 growth, KDM4C inh)
COc1ccc2c3c([nH]c2c1)[C@H](CO)N(Cc1cccc(F)c1)CC31CN(C(C)=O)C1	none (no result: Tcruzi prolif, IDH1 R132H inh)
Cc1oc(-c2ccc(Cl)cc2)cc1COC(=O)Nc1ccccc1	none (no result: Tcruzi prolif, Pf Dd2 growth, KDM4C inh)
Cc1noc(C)c1S(=O)(=O)Nc1ccc2c(c1)C(=O)N([C@@H](C)CO)C[C@@H](C)[C@@H](CN(C)S(=O)(=O)c1ccc(Cl)cc1)OCCCC[C@H](C)O2	Pf Dd2 growth -92.0 (no result: IDH1 R132H inh)
C[C@H]1CCCCO[C@@H](CN(C)C(=O)Nc2ccc(C(F)(F)F)cc2)[C@@H](C)CN([C@@H](C)CO)C(=O)c2cc(NS(=O)(=O)c3ccc(Cl)cc3)ccc2O1	none (no result: IDH1 R132H inh)
C[C@@H]1CN([C@H](C)CO)C(=O)Cc2cc(N(C)C)ccc2O[C@H]1CN(C)Cc1ccc(C(=O)O)cc1	none
Cc1ccc(-c2cc3ccccn3c2C(=O)CSc2nnc(C)s2)cc1	none (no result: Tcruzi prolif, Pf Dd2 growth, KDM4C inh)
COc1cccc(C#Cc2cnc3c(c2)C(=O)N([C@@H](C)CO)C[C@H](C)[C@@H](CN(C)C(=O)C2CCOCC2)O3)c1	Pf Dd2 growth -82.6 (no result: Tcruzi prolif)
C[C@H]1CN([C@@H](C)CO)C(=O)c2cc(NC(=O)Nc3ccc(C(F)(F)F)cc3)ccc2O[C@H]1CN(C)CC1CCCCC1	none (no result: KDM4C inh)
O=C(Nc1ccccc1)N1CCCCN2[C@@H](CO)[C@@H](c3ccc(C#CC4CC4)cc3)[C@@H]2C1	none (no result: IDH1 R132H inh)
COc1ccc2c3c([nH]c2c1)[C@H](CO)N(Cc1cccnc1)CC31CCN(C(=O)CN(C)C)CC1	Pf Dd2 growth -86 (no result: Tcruzi prolif, IDH1 R132H inh)
C[C@@H]1CN([C@@H](C)CO)C(=O)c2cc(NC(=O)c3ccccc3)ccc2O[C@@H](C)CCCCO[C@@H]1CN(C)Cc1ccccc1	none (no result: IDH1 R132H inh)
CCCN(C)C[C@H]1OCCCC[C@@H](C)Oc2ccc(NS(=O)(=O)c3c(C)noc3C)cc2C(=O)N([C@@H](C)CO)C[C@H]1C	Pf Dd2 growth -85 (no result: Tcruzi prolif)
COc1ccccc1NC(=O)CNC(=O)c1ccc(OC)c(OC)c1	none (no result: Tcruzi prolif, Pf Dd2 growth, KDM4C inh)
CO[C@H]1CN(C)C(=O)c2cc(NC(=O)c3nc4ccccc4s3)ccc2OC[C@@H](C)NC[C@@H]1C	Pf Dd2 growth -87.1
O=C(O)C(c1ccccc1)N1C(=O)/C(=C/c2ccncc2)SC1=S (centres undefined)	IDH1 R132H inh 66.4 (no result: Tcruzi prolif, Pf Dd2 growth, KDM4C inh)
C[C@@H]1CCCCO[C@H](CN(C)C(=O)Nc2ccc(F)cc2)[C@H](C)CN([C@H](C)CO)C(=O)c2cc(NC(=O)C3CCCCC3)ccc2O1	Pf Dd2 growth -81.2 (no result: IDH1 R132H inh)
Cc1ccc(S(=O)(=O)N(C)C[C@@H]2OCCCC[C@H](C)Oc3ccc(NS(=O)(=O)c4ccccc4)cc3C(=O)N([C@@H](C)CO)C[C@@H]2C)cc1	Tcruzi prolif 109.9
CCCc1cn(CC[C@@H]2CC[C@@H](NS(=O)(=O)c3ccc(-c4ccccc4)cc3)[C@@H](CO)O2)nn1	Pf Dd2 growth -91
CO[C@@H]1CN(C)C(=O)c2cc(NC(=O)Nc3cccc(Cl)c3)ccc2OC[C@@H](C)NC[C@@H]1C	Pf Dd2 growth -84.8
Cc1noc(C)c1S(=O)(=O)N(C)C[C@@H]1OCCCC[C@@H](C)Oc2ccc(NC(=O)Nc3ccc(C(F)(F)F)cc3)cc2C(=O)N([C@H](C)CO)C[C@H]1C	Pf Dd2 growth -92 (no result: IDH1 R132H inh)
COc1ccc(CNC(=O)C[C@H]2C=C[C@@H](NS(=O)(=O)c3cccc(OC)c3)[C@@H](CO)O2)cc1	Pf Dd2 growth -91 (no result: Tcruzi prolif, IDH1 R132H inh)
COc1cccc(C#Cc2cnc3c(c2)C(=O)N([C@@H](C)CO)C[C@H](C)[C@H](CN(C)C(=O)C2CCCCC2)O3)c1	Pf Dd2 growth -82.6 (no result: IDH1 R132H inh)
